SMILES strings stand for the structures.

For assay [1], the system named is HepG2. In words: Antiproliferative activity against human HepG2 cells after 48 hrs by MTT method. It counts as functional, cell-based. The conditions noted are these: HepG2, 48 h. In general terms: Tetrazolium dyes change colour on reduction, which living cells bring about.
Assay [2] in a line: Antiproliferative activity against human SW1116 cells after 48 hrs by MTT method. It counts as functional, cell-based. The conditions noted are these: SW 1116, 48 h.
A further assay relates to HeLa. In words: Antiproliferative activity against human HeLa cells after 48 hrs by MTT method. It counts as functional, cell-based.
The subject of a further assay is BGC-823. In words: Antiproliferative activity against human BGC823 cells after 48 hrs by MTT method. The class given is functional, cell-based. The conditions noted are these: BGC-823, 48 h. An outline of the steps:
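MTT assay. Cells were seeded at 10⁴ per well and held 24 h at 37 °C with 5% CO₂. […] After 48 h, 5 mg/mL MTT in PBS was added for 4 h. Formazan was dissolved in DMSO and absorbance read at 490 nm.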

Assay [3] deals with Telomerase reverse transcriptase (Homo sapiens, UniProt O14746). Put plainly: Inhibition of telomerase in human HepG2 cells after 24 hrs by TRAP-PCR-ELISA assay. It counts as cell-based. In short, it runs like this:
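Cells in serum/penicillin/streptomycin medium (37 °C, 5% CO₂) were seeded at 5×10⁴ per T25 flask and allowed to adhere. After 24 h treatment, cells were lysed in RIPA buffer on ice for 30 min and spun at 12,000 g for 20 min at 4 °C. For the kit-based TRAP-PCR-ELISA, PCR ran 94 °C 120 s, then 35 cycles of 94/50/72 °C. Product was hybridised to a DIG probe, captured via biotin-streptavidin, detected with peroxidase anti-DIG, and read at 490 nm.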
(In general: An ELISA detects its analyte on a solid surface through an enzyme-linked reagent.)

For assay [4], the system named is HepG2. Put plainly: Induction of apoptosis in human HepG2 cells after 24 hrs by annexin VeFITC/PI-based flow cytometry. It counts as functional, cell-based. (In general: Flow cytometry measures light scatter and fluorescence of single cells or particles in a stream.)
Assay [5] concerns HepG2. In words: Induction of apoptosis in human HepG2 cells assessed as viable cells at 0.25 uM after 24 hrs by annexin VeFITC/PI-based flow cytometry (reference value: 89.18 %). It counts as functional. The conditions noted are these: HepG2, 24 h, read-out: Activity.
The test system of assay [6] is HepG2. In words: Induction of apoptosis in human HepG2 cells assessed as viable cells at 0.5 uM after 24 hrs by annexin VeFITC/PI-based flow cytometry (reference value: 89.18 %). It counts as functional. The conditions noted are these: HepG2, 24 h, read-out: Activity.
Assay [7] deals with HepG2. Put plainly: Induction of apoptosis in human HepG2 cells assessed as viable cells at 1 uM after 24 hrs by annexin VeFITC/PI-based flow cytometry (reference value: 89.18 %). It counts as functional. The conditions noted are these: HepG2, 24 h, read-out: Activity.
Assay [8] deals with HepG2. Put plainly: Induction of apoptosis in human HepG2 cells assessed as viable cells at 2 uM after 24 hrs by annexin VeFITC/PI-based flow cytometry (reference value: 89.18 %). The class given is functional. The conditions noted are these: HepG2, 24 h, read-out: Activity.
For assay [9], the system named is HepG2. In words: Induction of apoptosis in human HepG2 cells assessed as early apoptotic cells at 0.25 uM after 24 hrs by annexin VeFITC/PI-based flow cytometry (reference value: 3.28 %). It counts as functional.
For assay [10], the system named is HepG2. Put plainly: Induction of apoptosis in human HepG2 cells assessed as early apoptotic cells at 0.5 uM after 24 hrs by annexin VeFITC/PI-based flow cytometry (reference value: 3.28 %). The class given is functional.
In assay [11] the test system is HepG2. Put plainly: Induction of apoptosis in human HepG2 cells assessed as early apoptotic cells at 1 uM after 24 hrs by annexin VeFITC/PI-based flow cytometry (reference value: 3.28 %). The class given is functional.
In assay [12] the test system is HepG2. In words: Induction of apoptosis in human HepG2 cells assessed as early apoptotic cells at 2 uM after 24 hrs by annexin VeFITC/PI-based flow cytometry (reference value: 3.28 %). It counts as functional.
Assay [13] relates to HepG2. Put plainly: Induction of apoptosis in human HepG2 cells assessed as late apoptotic cells at 0.25 uM after 24 hrs by annexin VeFITC/PI-based flow cytometry (reference value: 6.84 %). It counts as functional.
Assay [14] concerns HepG2. In words: Induction of apoptosis in human HepG2 cells assessed as late apoptotic cells at 0.5 uM after 24 hrs by annexin VeFITC/PI-based flow cytometry (reference value: 6.84 %). It counts as functional.
Assay [15] deals with HepG2. Put plainly: Induction of apoptosis in human HepG2 cells assessed as late apoptotic cells at 1 uM after 24 hrs by annexin VeFITC/PI-based flow cytometry (reference value: 6.84 %). The class given is functional.
Assay [16] concerns HepG2. In words: Induction of apoptosis in human HepG2 cells assessed as late apoptotic cells at 2 uM after 24 hrs by annexin VeFITC/PI-based flow cytometry (reference value: 6.84 %). It counts as functional.
Assay [17] has as its system HepG2. In words: Induction of apoptosis in human HepG2 cells assessed as necrotic cells at 0.25 uM after 24 hrs by annexin VeFITC/PI-based flow cytometry (reference value: 0.7 %). It counts as functional.
Assay [18] deals with HepG2. Put plainly: Induction of apoptosis in human HepG2 cells assessed as necrotic cells at 0.5 uM after 24 hrs by annexin VeFITC/PI-based flow cytometry (reference value: 0.7 %). It counts as functional.
Assay [19] relates to HepG2. Put plainly: Induction of apoptosis in human HepG2 cells assessed as necrotic cells at 1 uM after 24 hrs by annexin VeFITC/PI-based flow cytometry (reference value: 0.7 %). The class given is functional.
Assay [20] relates to HepG2. In words: Induction of apoptosis in human HepG2 cells assessed as necrotic cells at 2 uM after 24 hrs by annexin VeFITC/PI-based flow cytometry (reference value: 0.7 %). It counts as functional.

Telomerase reverse transcriptase, sequence (O14746 whole entry): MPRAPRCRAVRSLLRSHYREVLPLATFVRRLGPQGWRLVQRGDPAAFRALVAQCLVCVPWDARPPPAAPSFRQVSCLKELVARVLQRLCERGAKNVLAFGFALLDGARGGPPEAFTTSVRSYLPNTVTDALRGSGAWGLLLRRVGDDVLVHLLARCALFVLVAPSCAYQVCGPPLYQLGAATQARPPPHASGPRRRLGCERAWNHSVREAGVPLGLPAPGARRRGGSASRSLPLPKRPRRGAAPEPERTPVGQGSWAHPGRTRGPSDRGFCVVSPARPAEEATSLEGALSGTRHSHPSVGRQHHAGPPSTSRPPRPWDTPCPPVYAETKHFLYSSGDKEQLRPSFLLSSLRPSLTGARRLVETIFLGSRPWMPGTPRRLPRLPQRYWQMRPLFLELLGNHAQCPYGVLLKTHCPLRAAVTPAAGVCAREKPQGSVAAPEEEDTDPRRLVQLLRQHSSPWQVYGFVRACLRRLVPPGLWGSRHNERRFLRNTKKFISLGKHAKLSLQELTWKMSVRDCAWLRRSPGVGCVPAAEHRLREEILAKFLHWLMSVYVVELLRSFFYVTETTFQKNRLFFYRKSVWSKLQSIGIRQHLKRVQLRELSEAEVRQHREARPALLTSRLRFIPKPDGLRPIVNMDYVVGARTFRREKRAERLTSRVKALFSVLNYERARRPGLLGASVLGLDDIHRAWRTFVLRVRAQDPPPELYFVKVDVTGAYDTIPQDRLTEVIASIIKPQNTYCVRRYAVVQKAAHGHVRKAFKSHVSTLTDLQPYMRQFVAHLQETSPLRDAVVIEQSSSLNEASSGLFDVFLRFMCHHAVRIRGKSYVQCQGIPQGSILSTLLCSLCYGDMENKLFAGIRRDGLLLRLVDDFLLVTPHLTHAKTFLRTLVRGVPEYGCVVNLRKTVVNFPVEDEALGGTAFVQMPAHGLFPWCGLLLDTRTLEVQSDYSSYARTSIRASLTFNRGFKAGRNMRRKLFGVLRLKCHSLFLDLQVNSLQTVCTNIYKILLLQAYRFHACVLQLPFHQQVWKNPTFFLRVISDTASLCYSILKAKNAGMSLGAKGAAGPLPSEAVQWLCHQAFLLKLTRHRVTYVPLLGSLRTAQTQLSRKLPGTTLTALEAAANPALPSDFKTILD

Consider `Brc1ccc(CSc2nnc(-c3cnccn3)s2)cc1`, for which the IC50 was 0.78 µM with HepG2 [1]; 1.47 µM in [2]; 12.4 µM with HeLa; 25.2 µM in the assay on BGC-823; 1.24 µM in [3]. Further, the Activity entry in the assay on HepG2 [4] is “Dose-dependent effect”; with HepG2 [9], 4.36%; in the assay on HepG2 [10], 11.48%; in the assay with HepG2 [11] it was 14.96%; in the assay with HepG2 [12] it was 17.54%; in the assay on HepG2 [13], 8.62%. The Activity in the assay with HepG2 [14] is 24.02%; in the assay with HepG2 [15] it was 30.6%; in the assay with HepG2 [16], 35.16%; in the assay with HepG2 [17] it was 1.72%; with HepG2 [18], 3.62%; in the assay on HepG2 [19], 4.18%. The Activity in the assay on HepG2 [20] was 2.82%. Further, the viability at 0.25 µM in the assay on HepG2 [5] is 85.3%. In the assay on HepG2 [6], the viability at 0.5 µM was determined as 60.9%. Moreover, in the assay on HepG2 [7], the viability at 1 µM turned out to be 50.3%. The viability at 2 µM with HepG2 [8] was determined as 44.5%.

In general, IC50 refers to the midpoint of a concentration-inhibition curve.

For the origin of these results see ChEMBL document CHEMBL2157889, “Design, synthesis and biological evaluation of heterocyclic azoles derivatives containing pyrazine moiety as potential telomerase inhibitors” (Bioorg Med Chem, 2012).
